TRPC6 inhibitor = mouse TRPC6 channel inhibitors, primary screen, cell-based, HEK293, membrane potential dye; B-score at 10 µM; 310,000 tested, 1.1% active; AID 2553, 2010; ACh-evoked depolarization; hits give low values;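 active = B-score under library mean minus 3 SD, initial fluorescence not abnormally high, positive integrated signal ratio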;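 note: B-score derived from integrated fluorescence ratio over the kinetic read; more negative B-score means stronger inhibition of depolarization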
TRPC4 potent = positive allosteric modulators of TRPC4, primary screen, cell-based, mouse TRPC4beta, HEK293 mu-opioid, Fluo-4 calcium; Short transient receptor potential channel 4 (Mus musculus), Q9QUQ5; DAMGO EC20, Fluo-4 Ca2+ flux; hits give high values; B-score at 10 µM; 310,000 tested, 0.42% active; AID 2227, 2009;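 active = B-score of calcium response area above 5 SD of library B-scores, with initial fluorescence ratio within 5 SD of library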;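 note: B-score of integrated fluorescence ratio over time as area under calcium response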
Target sequence (Q9QUQ5 whole entry, looked up): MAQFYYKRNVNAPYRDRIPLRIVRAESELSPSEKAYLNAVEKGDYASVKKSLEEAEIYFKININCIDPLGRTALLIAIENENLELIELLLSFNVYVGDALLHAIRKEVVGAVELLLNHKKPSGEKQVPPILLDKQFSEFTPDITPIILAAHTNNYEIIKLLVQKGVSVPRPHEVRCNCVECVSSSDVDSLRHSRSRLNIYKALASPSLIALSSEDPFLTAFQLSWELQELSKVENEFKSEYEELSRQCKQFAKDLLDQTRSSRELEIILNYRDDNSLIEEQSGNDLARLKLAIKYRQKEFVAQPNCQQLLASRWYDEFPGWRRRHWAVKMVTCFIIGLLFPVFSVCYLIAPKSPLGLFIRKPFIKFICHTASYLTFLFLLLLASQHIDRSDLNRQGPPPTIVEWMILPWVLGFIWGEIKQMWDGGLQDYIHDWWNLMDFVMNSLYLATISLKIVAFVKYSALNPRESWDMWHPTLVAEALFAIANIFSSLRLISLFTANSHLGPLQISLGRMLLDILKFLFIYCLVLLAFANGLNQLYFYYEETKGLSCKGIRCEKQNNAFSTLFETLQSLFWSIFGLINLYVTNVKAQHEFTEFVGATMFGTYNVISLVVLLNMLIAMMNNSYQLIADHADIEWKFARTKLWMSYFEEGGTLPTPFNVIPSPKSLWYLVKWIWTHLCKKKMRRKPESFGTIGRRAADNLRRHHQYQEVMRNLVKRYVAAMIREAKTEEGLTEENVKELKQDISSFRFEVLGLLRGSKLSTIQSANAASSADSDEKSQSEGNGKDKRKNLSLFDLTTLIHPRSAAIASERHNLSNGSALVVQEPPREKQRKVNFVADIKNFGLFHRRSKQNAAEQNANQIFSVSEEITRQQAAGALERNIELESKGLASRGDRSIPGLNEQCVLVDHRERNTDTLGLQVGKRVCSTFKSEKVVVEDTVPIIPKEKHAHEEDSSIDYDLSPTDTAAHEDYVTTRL
FID counter = compounds displacing fluorescent DNA intercalator, primary screen, artefact control for HCV NS3 helicase inhibitor project, biochemical, FID fluorescence; DNA fluorescent intercalator displacement; inhibition, % at 7.9 µM; 290,000 tested, 0.17% active; in the data active = inhibition above about 37%;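 note: 0% = vehicle and 100% = reference compound; higher means more ethidium bromide displaced from hairpin DNA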
TRPC6 act = mouse TRPC6 channel activators, primary screen, cell-based, HEK293, membrane potential dye. Short transient receptor potential channel 6 (Mus musculus), Q61143. HEK293-TRPC6 membrane potential dye fluorescence; hits give high values. B-score at 10 µM. 310,000 tested, 0.13% active. AID 2550, 2010;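 active = B-score of the integrated fluorescence ratio above library mean plus 3 SD, and starting fluorescence ratio within library mean plus 5 SD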;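 note: higher score means more depolarization so channel activation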
TRPC4 block = inhibitors of mouse TRPC4 channel, primary screen, Fluo4 calcium, HEK293 TRPC4beta/mu-opioid cells; DAMGO-evoked Fluo4 calcium flux; hits give low values; B-score at 10 µM; Short transient receptor potential channel 4 (Mus musculus), Q9QUQ5; AID 2247, 2010; 300,000 tested, 0.39% active;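 active = B-score over 3 SD under the library average, no early fluorescence shift, positive overall ratio signal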
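Assay system: Stable TRPC4beta/mu-opioid receptor HEK293 cells | Reagent: DAMGO in two steps, submaximal then maximal | Compound dosing: Single concentration per test compound | Signal: Fluo4 Ca2+ flux fluorescence | Evaluation: Per-well B score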
TRPC4 agonist = activators of mouse TRPC4 channel, primary screen, Fluo4 calcium, HEK293 TRPC4beta/mu-opioid cells; Fluo4 calcium fluorescence; hits give high values; AID 2237, 2010; B-score at 10 µM; Short transient receptor potential channel 4 (Mus musculus), Q9QUQ5; 310,000 tested, 0.49% active;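 active = B-score above 5 SD of library B-scores, and initial fluorescence ratio not above library mean plus 5 SD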;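 note: positive B-score marks a calcium rise read as TRPC4 activation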
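Material: HEK293 stable line with TRPC4beta plus mu-opioid receptor; technique: Fluo4 calcium-sensitive dye fluorescence, kinetic, 1 Hz baseline; timing: Fluo4 dye loading 45 min at room temperature, 110 s recording; controls: assay buffer as low control, maximal DAMGO as high control; read-out: integrated baseline-normalised fluorescence ratio, converted to per-well B score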
TRPC4 spec 2 = second selectivity test of TRPC6 inhibitors: effect on mouse TRPC4; shares compounds with TRPC6 inhibitor; HEK293 TRPC4/MOR, membrane potential dye fluorescence; channel activated by saturating DAMGO dose; inhibition, % at 10 µM; 920 tested, 42% active; AID 2776;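 active = compounds whose fluorescence signal differed from control wells by over 3 SD, either direction, in both duplicate plates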
TRPC4 spec = mouse TRPC4 modulation by TRPC6 hits, confirmation, selectivity assay for TRPC6 inhibitor project, cell-based, HEK293 TRPC4/mu-opioid, membrane potential dye; 920 tested, 61% active; shares compounds with TRPC6 inhibitor; membrane potential fluorescence; activity change, negative = inhibition, % at 10 µM;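 active = rise or fall in signal beyond 3 SD of buffer-only wells in both replicate plates, either sign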;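 note: integrated kinetic ratio of fluorescence range over baseline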
HEK293 MPD ctr 2-1 = nonspecific membrane potential effects, parental HEK293, confirmation, counter-screen for TRPC6 inhibitor project, cell-based, second counter screen; AID 2779, 2010; 920 tested, 31% active; signal change vs control, % at 10 µM; shares compounds with TRPC6 inhibitor; parental HEK293 membrane potential dye fluorescence; maximal acetylcholine challenge after compound addition;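 active = membrane potential signal moving either way by over 3 SD of the maximum-effect control, in both duplicate plates, meaning non-specific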
HEK293 MPD ctr-1 = membrane potential modulation in parental HEK293, confirmation, counter-screen for TRPC6 inhibitor project, cell-based | shares compounds with TRPC6 inhibitor | parental HEK293 membrane potential dye fluorescence | membrane potential signal change, % at 10 µM | 920 tested, 60% active;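 active = membrane potential signal shifting up or down by more than 3 SD of buffer-only wells, on both duplicate plates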
HEK293 MPD ctr-2 = parental HEK293 membrane potential modulation, confirmation, counter-screen for TRPC6 modulator project, cell-based; shares compounds with TRPC6 inhibitor; membrane potential dye fluorescence; membrane potential signal change, % at 10 µM; 2,400 tested, 51% active; AID 488924, 2010;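 active = membrane potential signal moves up or down beyond 5 SD from buffer-only wells, on both duplicate plates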
HEK293 MPD ctr 2-2 = second counter-screen for TRPC6 modulators: effect in parental HEK293 cells; shares compounds with TRPC6 inhibitor; inhibition, % at 10 µM; membrane potential dye fluorescence; after compound, maximal acetylcholine stimulation; 2,400 tested, 14% active;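 active = membrane potential signal drops by more than 5 SD from the mean control signal, in both duplicate plates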;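 note: plate controls were acetylcholine ECmax control wells for no effect and buffer only wells for full effect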
TRPC4 ctr mod = TRPC4 modulation by TRPC6 hit compounds, confirmation, selectivity assay for TRPC6 modulator project, cell-based, HEK293 TRPC4/mu-opioid, membrane potential dye, mouse; shares compounds with TRPC6 inhibitor; membrane potential fluorescence; percent change from control (negative = decrease, positive = increase), % at 10 µM; 2,400 tested, 69% active;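 active = membrane potential signal moved up or down beyond 5 SD of buffer control wells, in both duplicate plates, actives on both sides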;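 note: plate controls were assay buffer wells for no effect and DAMGO maximal-effect wells for full effect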
TRPC4 ctr inh 2 = second check of whether TRPC6 modulators also affect mouse TRPC4; shares compounds with TRPC6 inhibitor; HEK293 TRPC4/mu-opioid, membrane potential dye fluorescence; stimulated with maximal-effect DAMGO; inhibition, % at 10 µM; 2,400 tested, 55% active; AID 488928;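 active = drop in membrane potential signal beyond 5 SD of the control wells in both duplicate plates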;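 note: TRPC4 counter screen for TRPC6 hits run under conditions tuned for TRPC6 not TRPC4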
TRPC6 block conf = mouse TRPC6 channel inhibitors, confirmation, HEK293 cells, membrane potential dye, duplicate | 3,300 tested, 43% active | shares compounds with TRPC6 inhibitor | inhibition, % at 10 µM | ACh-evoked depolarization | AID 488960, 2010;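 active = fluorescence ratio falls more than 5 SD below the full-stimulation control mean, in both duplicate runs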;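 note: integrated fluorescence ratio of peak minus minimum over baseline after agonist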
TRPC6 act conf = mouse TRPC6 channel activators, confirmation, HEK293 cells, membrane potential dye, duplicate | shares compounds with TRPC6 inhibitor | 2,800 tested, 11% active | HEK293-TRPC6 membrane potential dye fluorescence, FDSS | activation, % at 10 µM | AID 488961, 2010;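 active = ratio signal rise beyond 5 SD above unstimulated control wells' mean, seen in both duplicate runs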;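 note: plate controls were buffer EC0 wells for no effect and acetylcholine ECmax response for full effect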
Starred values were filed as active, the others as inactive; i = inactive; x = no result given. Sampled rows, rich in hits. Any-hit rate of the full collection: about 2.3%.

SMILES	TRPC6 inhibitor	TRPC4 potent	FID counter	TRPC6 act	TRPC4 block	TRPC4 agonist	HEK293 MPD ctr-2	HEK293 MPD ctr 2-2	TRPC4 ctr mod	TRPC4 ctr inh 2	TRPC6 block conf	TRPC6 act conf	others
O=C(C1COc2ccccc2O1)N1CCN(c2nc3c(F)cc(F)cc3s2)CC1 (configuration not stated)	-8.5*	i	x	i	i	i	x	x	x	x	i	i	TRPC4 spec 2=i;TRPC4 spec=i;HEK293 MPD ctr 2-1=i;HEK293 MPD ctr-1=i
CCc1nn2c(=O)cc(COc3ccc(/C=C4\C(=N)N5N=C(C)SC5=NC4=O)cc3)nc2s1	i	i	-12	13*	i	i	228%*	i	40%*	i	i	88%*
COc1ccc(OCC(O)CN2CCC(CN3C(=O)c4cccc5cccc(c45)C3=O)CC2)cc1 (configuration not stated)	i	i	x	i	i	i	x	x	x	x	x	x
O=C(CNCCc1ccc(Cl)cc1)Nc1ccc(C(=O)N2CCCCC2)cc1	i	i	22	i	i	i	x	x	x	x	x	x
COc1ccc(CN2CCN(C(=O)c3ccco3)CC2)c(OC)c1OC	i	i	x	i	i	i	x	x	x	x	x	x
Cn1nc([N+](=O)[O-])nc1N1CCN(c2ccc(F)cc2)CC1	-7*	i	4	i	i	i	x	x	x	x	i	i	TRPC4 spec 2=i;TRPC4 spec=i;HEK293 MPD ctr 2-1=i;HEK293 MPD ctr-1=i
O=C(O)c1ccc(S(=O)(=O)N2CCN(c3ccccn3)CC2)cc1	i	i	-2	i	i	i	x	x	x	x	x	x
CC(C)(C)NC(=O)CN(Cc1ccccc1)S(=O)(=O)c1ccccc1	i	i	-21	i	i	i	x	x	x	x	x	x
CCN(CC)CCN1C(=O)c2ccccc2NC1c1ccc(Br)cc1 (configuration not stated)	-6.7*	i	14	i	i	i	i	i	18%*	42%*	i	x
CCCCCOC(=O)C1=C(C)NC(=O)NC1c1ccc(OC)cc1 (configuration not stated)	i	i	-29	i	i	i	x	x	x	x	x	x
O=C(CCNC(=O)c1ccc(Br)cc1)NCc1cccnc1	i	i	x	i	i	i	x	x	x	x	x	x
COc1cccc(CNc2ncn[nH]2)c1OCc1ccc(F)cc1	i	i	7	i	i	i	x	x	x	x	x	x
CCS(=O)(=O)N1Cc2ccccc2CC1C(=O)Nc1nnc(SCc2ccc(C#N)cc2)s1 (configuration not stated)	i	i	-40	23*	i	i	i	i	i	i	i	i
COCCCNC(=S)N1CCCN(c2nc3c(C)c(C)ccc3cc2C#N)CC1	i	i	17	i	i	i	x	x	x	x	x	x
N#Cc1cccc(C(c2nnnn2CCc2ccccc2)N2CCN(C3CCCCC3)CC2)c1 (configuration not stated)	-5*	i	10	i	i	i	i	i	i	70%*	54%*	i
O=C(Nc1ccccc1F)c1ccccc1C(=O)Nc1ccccc1F	i	i	x	i	i	i	x	x	x	x	x	x
O=C(Cc1ccc([N+](=O)[O-])cc1)Nc1ccc2c(c1)CCC2	-5.2*	i	-2	i	i	i	i	i	i	i	i	i
N=c1c(S(=O)(=O)c2ccccc2)cc2c(=O)n3ccccc3nc2n1CCCN1CCOCC1	-5.5*	i	-5	i	i	i	-142%*	i	-41%*	51%*	50%*	i
CCN1CCN(c2c(Cl)cccc2NC(=O)c2ccc3nsnc3c2)CC1	-9.6*	19*	3	i	i	63*	-206%*	i	-36%*	64%*	48%*	i
Cc1ccc(N2C(=O)CSC2c2cccnc2)cc1F (configuration not stated)	-6.7*	i	-3	i	i	i	x	x	x	x	i	i	TRPC4 spec 2=i;TRPC4 spec=i;HEK293 MPD ctr 2-1=i;HEK293 MPD ctr-1=i
COc1ccc(C(=O)NCCCNC(=O)c2ccccn2)cc1Br	i	i	-21	i	i	i	x	x	x	x	x	x
CCN(CC)CC#CCC(O)(c1ccccc1)C1CCCCC1 (configuration not stated)	i	i	11	i	i	i	x	x	x	x	x	x
CCCCn1c2c(c(=N)c3ccccc31)CCC2	-7.2*	i	5	i	i	i	x	x	x	x	83%*	i	TRPC4 spec 2=60%*;TRPC4 spec=-29%*;HEK293 MPD ctr 2-1=-20%*;HEK293 MPD ctr-1=-508%*
N=c1c(S(=O)(=O)c2ccc(Cl)cc2)cc2c(=O)n3ccccc3nc2n1CCN1CCOCC1	i	i	-2	i	i	i	x	x	x	x	x	x
CC#CC(=O)N1CCC(Oc2cccc(C(=O)NCc3ccccn3)c2)CC1	i	i	-26	i	i	i	x	x	x	x	x	x

Screening data (PubChem BioAssay)
